≈ marks a conversion by molar mass, not a printed value.
Assays:
Leishmania donovani = assay: Antileishmanial activity against Leishmania donovani MHOM/ET/67/L82 axenic amastigotes after 72 hrs by resazurin assay; type: functional, organism-based; conditions: MHOM/ET/67/L82, 72 h
Method in brief: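 L. donovani MHOM/ET/67/L82 amastigotes grown axenically at 37°C in synthetic minimal medium at pH 5.4 with 10% heat-inactivated FBS under 5% CO2. 1 × 10⁵ amastigotes per well with seven threefold dilutions, 30 to 0.041 μg/ml. After 72 h, resazurin added for 2–4 h more. Fluorescence read at ex 536/em 588 nm. IC50 taken from sigmoidal curve. Run in duplicate, with an independent repeat for actives.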

[1] = target: T1, Farnesyltransferase, putative (Leishmania major, UniProt Q4Q5W4); assay: Inhibition of Leishmania major recombinant squalene synthase expressed in Escherichia coli by liquid scintillation counter
T1 sequence (Q4Q5W4 whole entry): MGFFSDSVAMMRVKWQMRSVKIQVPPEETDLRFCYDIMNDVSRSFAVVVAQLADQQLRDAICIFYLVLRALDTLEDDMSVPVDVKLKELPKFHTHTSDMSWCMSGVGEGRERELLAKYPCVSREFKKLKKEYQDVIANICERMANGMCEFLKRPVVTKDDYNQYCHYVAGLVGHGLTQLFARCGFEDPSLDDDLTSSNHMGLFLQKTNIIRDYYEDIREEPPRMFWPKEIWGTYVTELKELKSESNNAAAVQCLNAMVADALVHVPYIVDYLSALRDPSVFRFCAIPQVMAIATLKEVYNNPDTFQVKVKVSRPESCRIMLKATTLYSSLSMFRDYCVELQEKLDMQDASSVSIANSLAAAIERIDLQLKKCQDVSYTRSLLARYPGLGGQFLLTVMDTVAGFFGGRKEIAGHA
Method in brief: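 Soluble E. coli extract expressing L. major SQS truncated by 16 N-terminal and 40 C-terminal residues. Buffer: 50 mM phosphate pH 7.4, 20 mM MgCl2, 5 mM CHAPS, 1% Tween 80, 10 mM DTT, BSA, 0.25 mM NADPH, and a glucose-6-phosphate/G6PDH regenerating system. Substrate 0.5 μM radiolabelled farnesyl pyrophosphate. Squalene band counted by scintillation. IC50 from hyperbolic plot of five concentrations in duplicate, usually run twice.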

Leishmania amazonensis [2] = assay: Antileishmanial activity against Leishmania mexicana amazonensis promastigotes by trypan blue exclusion method; type: functional, organism-based
Method in brief: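 L. mexicana amazonensis promastigotes cultured in liver infusion-tryptose medium with lactalbumin and 10% FCS at 26°C, unagitated. Cultures started at 2 × 10⁶ cells/ml and drug added at 0.5–1 × 10⁷ cells/ml. Density counted by electronic particle counter and hemocytometer. Viability by trypan blue exclusion. Triplicate growth experiments.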

L6 = assay: Cytotoxicity against rat L6 cells after 72 hrs by resazurin assay; type: cell-based; conditions: L6, 72 h
Method in brief: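 L-6 cells seeded at 4 × 10⁴ cells/ml in RPMI 1640 with 10% FBS and 2 mM L-glutamine. After 24 h, medium replaced with serial drug dilution and incubated for 72 h at 37°C in 5% CO2. Resazurin added for 2–4 h, fluorescence read at ex 536/em 588 nm. IC50 from sigmoidal curve. Duplicate, with an independent repeat for actives.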

Trypanosoma cruzi = assay: Antitrypanosomal activity against trypomastigotes of Trypanosoma cruzi Tulahuen C2C4 containing lacZ gene in rat L6 cells after 4 days by chlorophenol red-beta-D-galactopyranoside/Nonidet assay; type: functional, organism-based; conditions: Tulahuen C2C4, L6, 96 h
Method in brief: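 L-6 rat myoblasts seeded at 2,000 cells/well in RPMI 1640 with 10% FBS and 2 mM L-glutamine. After 24 h, 5,000 T. cruzi Tulahuen C2C4 lacZ trypomastigotes added with serial drug dilution. Incubated at 37°C in 5% CO2 for 4 days. CPRG/Nonidet substrate added and colour read at 540 nm after 2–4 h. IC50 from sigmoidal curve. Duplicate determinations.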

[3] = tested on: Trypanosoma brucei rhodesiense; assay: Trypanocidal activity against Trypanosoma brucei rhodesiense STIB 900 bloodstream form after 72 hrs by resazurin assay; type: functional, organism-based; conditions: STIB 900, 72 h
Method in brief: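 T. b. rhodesiense STIB 900 bloodstream forms in MEM with 2-mercaptoethanol and 15% heat-inactivated horse serum, with serial drug dilutions. Incubated 72 h at 37°C in 5% CO2. Resazurin added for 2–4 h more, fluorescence read at ex 536/em 588 nm. IC50 from sigmoidal curve. Duplicate, with an independent repeat for actives.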

Plasmodium falciparum = assay: Antiplasmodial activity after 48 hrs against chloroquine and pyrimethamine-resistant Plasmodium falciparum K1 in human erythrocytes by [3H]hypoxanthine uptake; type: functional, organism-based
Method in brief: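 P. falciparum K1 in human red cells in RPMI 1640 with 5% Albumax, exposed to serial drug dilutions. Incubated 48 h at 37°C under reduced oxygen, then 0.5 μCi [³H]hypoxanthine per well for 24 h more. Cells harvested onto glass-fibre filters and counted by scintillation. Result expressed as % of untreated control, with IC50 from sigmoidal curve. Duplicate, plus an independent repeat for actives.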

Leishmania amazonensis [4] = assay: Inhibition of sterol biosynthesis in Leishmania mexicana amazonensis promastigotes assessed as reduction in exogenous cholesterol level at 10 uM after 96 hrs by gas-liquid chromatography; type: functional; set-up: scale not given: the % may be the effect or the level left
Method in brief: (§1)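 L. mexicana promastigotes exposed to compound for 96 h. Total lipids extracted and neutral sterols separated from polar lipids by silicic acid column chromatography. Sterols analysed by TLC and by quantitative capillary gas-liquid chromatography with mass spectrometry. Composition expressed as mass % of free sterols, compared with untreated control.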

Leishmania amazonensis [5] = assay: Inhibition of sterol biosynthesis in Leishmania mexicana amazonensis promastigotes assessed as reduction in endogenous 5-dehydro episterol level at 10 uM after 96 hrs by gas-liquid chromatography; type: functional; set-up: scale not given: the % may be the effect or the level left; method in brief: as §1
Leishmania amazonensis [6] = assay: Inhibition of sterol biosynthesis in Leishmania mexicana amazonensis promastigotes assessed as reduction in endogenous episterol level at 10 uM after 96 hrs by gas-liquid chromatography; type: functional; set-up: scale not given: the % may be the effect or the level left; method in brief: as §1

Compound | IC50 (Leishmania donovani) | IC50 [1] | MIC (Leishmania amazonensis [2]) | IC50 (L6) | IC50 (Trypanosoma cruzi) | IC50 [3] | IC50 (Plasmodium falciparum) | Activity (Leishmania amazonensis [4]) | Activity (Leishmania amazonensis [5]) | Activity (Leishmania amazonensis [6])
CCCCCCCCCCCCCCCCOP(=O)([O-])OCC[N+](C)(C)C [MILTEFOSINE] | 0.338 µM |  |  |  |  |  |  |  |  | 
CC(=O)c1ccc(C#CC2(O)CN3CCC2CC3)s1 (stereo not drawn) | 18.9 µM | > 1 µM | > 10 µM | 194 µM | 72.6 µM | 30.3 µM | 10.2 µM | 22.3% | 67.8% | 9.9%
Oc1ccc(C#CC2(O)CN3CCC2CC3)cc1 (stereo not drawn) | 20 µM | > 1 µM | > 10 µM | > 370 µM | 90.4 µM | 53 µM | 18.7 µM | 20.1% | 64.2% | 15.7%
O=C(O)c1ccc(C#CC2(O)CN3CCC2CC3)cc1 (stereo not drawn) | > 111 µM | > 100 µM | > 10 µM | > 332 µM | 90.2 µM | 146 µM | > 18.4 µM | 21.9% | 70.9% | 7.2%
OC1(C#Cc2ccc(Cl)nc2)CN2CCC1CC2 (stereo not drawn) | 16.3 µM | > 1 µM | > 10 µM | > 342 µM | > 114 µM | 53.3 µM | 9.3 µM | 20.1% | 71.7% | 8.2%
COC(=O)c1ccc(N)c(C#CC2(O)CN3CCC2CC3)c1 (stereo not drawn) | 17.2 µM | > 1 µM | > 10 µM | > 300 µM | 44.9 µM | 30.8 µM | 10.9 µM | 19.3% | 74.3% | 6.4%
COc1ccc(C#CC2(O)CN3CCC2CC3)cc1 (stereo not drawn) | 7 µM | > 1 µM | > 10 µM | > 350 µM | 67.2 µM | 18.4 µM | 8.2 µM | 19.8% | 66.8% | 13.4%
COc1cc([C@@H]2c3cc4c(cc3[C@H](O)[C@H]3COC(=O)[C@H]23)OCO4)cc(OC)c1OC [PODOFILOX] |  |  |  | 0.014 µM |  |  |  |  |  | 
C1=C(c2cnc3ccccc3c2)C2CCN1CC2 | 72.4 µM | > 1 µM | > 10 µM | 276 µM | 51.1 µM | 22.4 µM | 15 µM | 18.2% | 74.5% | 7.3%
CCOc1ccc(C#CC2(O)CN3CCC2CC3)cc1 (stereo not drawn) | 10.5 µM |  | > 10 µM | > 332 µM | 21.2 µM | 5.4 µM | 5.9 µM | 30% | 45.4% | 24.6%
OC[C@H]1CC2CCN1C[C@@H]2C#Cc1cnc2ccccc2c1 (stereo partly drawn) | 40.3 µM | > 1 µM | > 10 µM | 38.9 µM | 33.8 µM | 10.9 µM | 2.7 µM | 18.7% | 69.7% | 11.6%
COCCCOc1ccc(C#C[C@@]2(O)CN3CCC2CC3)c(Cc2ccccc2)n1 |  | 0.033 µM |  |  |  |  |  |  |  | 
OC1(C#Cc2cccnc2)CN2CCC1CC2 (stereo not drawn) | 9.2 µM | > 1 µM | > 10 µM | > 394 µM | > 131 µM | 173 µM | 18.9 µM | 12.9% | 75.9% | 11.2%
O=C(O)c1cc(C#CC2(O)CN3CCC2CC3)ccc1O (stereo not drawn) |  | > 1 µM | > 10 µM |  |  |  |  | 20.4% | 74% | 5.6%
C1=C(c2cc3ccccc3o2)C2CCN1CC2 | 82 µM | > 1 µM | > 10 µM | 177 µM | 61.3 µM | 17.1 µM | 6.2 µM | 12.2% | 60% | 27.8%
Cc1ccc(N)cc1C#CC1(O)CN2CCC1CC2 (stereo not drawn) | 28.5 µM | > 1 µM | > 10 µM | > 351 µM | > 117 µM | 62.4 µM | 11.7 µM | 20.7% | 72.8% | 6.5%
OC1(C#Cc2ccc3cc[nH]c3c2)CN2CCC1CC2 (stereo not drawn) | 11.4 µM | > 1 µM | > 10 µM | > 338 µM | 26.2 µM | 19.9 µM | 7.1 µM | 19.9% | 62.6% | 17.5%
CO[C@H]1CN(c2ccc(C#C[C@@]3(O)CN4CCC3CC4)c(Cc3ccccc3)n2)C[C@H]1O |  | 0.013 µM |  |  |  |  |  |  |  | 
OC1(C#Cc2cnccn2)CN2CCC1CC2 (stereo not drawn) |  | > 1 µM | 3 µM (≈ 0.688 µg/mL) |  |  |  |  | 33.8% | 52% | 14.2%
